Screening data deposited in PubChem by Sanford-Burnham Center for Chemical Genomics.
PfG6PD inh: PfG6PD enzyme inhibitors, primary screen, biochemical, fluorescence intensity, uHTS | inhibition, % at 20 µM | glucose-6-phosphate dehydrogenase-6-phosphogluconolactonase (Plasmodium falciparum 3D7) | AID 504690, 2011 | PfGluPho enzyme, NADPH resazurin-diaphorase fluorescence | actives 0.78% (n = 350,000);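 active means inhibition reaching at least a set limit at 20 µM in the primary screen, cut at about 59% in these data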
APOBEC3G inh: APOBEC3G DNA deaminase inhibitors, primary screen, biochemical, fluorescence, single-stranded DNA substrate, uHTS. recombinant A3G, ssDNA deamination FAM/TAMRA fluorescence. actives 0.28% (n = 330,000). inhibition, % at 20 µM. AID 493012, 2011. DNA dC->dU-editing enzyme APOBEC-3G (Homo sapiens), Q9HC16;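 active means inhibition of at least 40% at 20 µM, with no more than 30% in the related APOBEC3A deaminase screen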
Target sequence (Q9HC16 whole entry, looked up): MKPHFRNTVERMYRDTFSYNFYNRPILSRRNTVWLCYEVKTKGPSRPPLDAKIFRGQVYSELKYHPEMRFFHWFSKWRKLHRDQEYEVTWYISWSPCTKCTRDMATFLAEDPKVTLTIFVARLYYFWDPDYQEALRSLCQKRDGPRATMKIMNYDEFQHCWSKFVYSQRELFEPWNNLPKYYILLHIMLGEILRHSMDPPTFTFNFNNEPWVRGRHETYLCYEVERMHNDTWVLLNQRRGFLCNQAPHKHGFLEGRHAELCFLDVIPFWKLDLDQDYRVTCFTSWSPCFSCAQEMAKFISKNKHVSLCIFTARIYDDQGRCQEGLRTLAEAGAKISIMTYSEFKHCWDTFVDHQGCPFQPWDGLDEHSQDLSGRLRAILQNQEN
iPSC survival up: enhancers of single-cell hiPSC survival, primary screen, ATPlite luminescence; 100% = ROCK inhibitor wells, 0% = DMSO; survival enhancement, % at 20 µM; actives 0.044% (n = 360,000); in the data active means survival enhancement above about 18%;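 further: cells exposed to compounds for 16 hours before the ATP read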
APOBEC3A inh: APOBEC3A ssDNA deaminase inhibitors, primary screen, selectivity assay for APOBEC3G inhibitor project, biochemical, FAM/TAMRA oligo cleavage fluorescence; DNA dC->dU-editing enzyme APOBEC-3A (Homo sapiens), P31941; recombinant A3A, FAM/TAMRA ssDNA deamination fluorescence; inhibition, % at 20 µM; actives 0.41% (n = 330,000); AID 493011, 2011;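 active means at least 40% inhibition at 20 µM here, with at most 30% in a related deaminase screen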
Target sequence (P31941 whole entry, looked up): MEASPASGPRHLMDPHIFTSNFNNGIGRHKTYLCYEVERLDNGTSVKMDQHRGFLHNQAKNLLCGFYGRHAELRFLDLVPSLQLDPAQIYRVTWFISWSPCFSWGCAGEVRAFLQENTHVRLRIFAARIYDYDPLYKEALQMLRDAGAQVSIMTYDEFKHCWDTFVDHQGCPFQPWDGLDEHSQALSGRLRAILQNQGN
HKDC1 inhibitor: HKDC1 hexokinase inhibitors, primary screen, biochemical, fluorescence, uHTS | Q2TB90 | recombinant HKDC1, G6PDH/diaphorase resazurin coupled fluorescence | inhibition, % at 20 µM | actives 0.16% (n = 340,000) | AID 493160, 2011;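 active means inhibition above about 35% when tested at 20 µM, limit read from the data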
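Test system: recombinant HKDC1 (HK5) hexokinase enzyme, produced in-house / Doses: 20 µM test compound, 1% DMSO / Timing: 90 min, room temperature / Detection: G6PDH/diaphorase-coupled fluorescence, 1 mM NADP, 100 µM resazurin, 525/613 nm / Control set: DMSO wells with and without enzyme mix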
A3A conf: APOBEC3A deaminase inhibitors, retest, confirmation, selectivity assay for APOBEC3G inhibitor project, biochemical, single concentration, fluorescence readout. shares compounds with APOBEC3A inh. recombinant A3A, ssDNA deaminase UDG fluorescence assay. inhibition, % at 20 µM. actives 63% (n = 1,400). AID 493151, 2011;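 active means inhibition reaching a set limit, 80% of the first screen's cutoff, at 20 µM in any replicate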
UDG ctr A3A: E. coli UDG inhibitors, confirmation, counter-screen for APOBEC3A inhibitor project, biochemical, single concentration, fluorescence, FAM/TAMRA oligo; 1,000 tested, under 10 active; AID 504714, 2011; shares compounds with APOBEC3A inh; UDG counterscreen, FAM/TAMRA uracil oligo fluorescence; inhibition, % at 20 µM; call rule not given here
Each line names hits and unclear results; the compound was inactive in the other large screens (follow-up assays come after a bar, where shown). Hits are enriched below; roughly 1.4% of the tested compounds scored in any of these assays.

CN(c1ccc(C(=O)Nc2cccnc2)cc1)S(=O)(=O)c1ccccc1	APOBEC3A inh 52 | A3A conf inactive
C[n+]1ccc(/C=C/c2ccccc2O)c2ccccc21	APOBEC3A inh 64 | A3A conf 65 | UDG ctr A3A inactive
C=CCNC(=O)C12CC3(C)CC(C)(CC(C)(C3)C1)C2	none
COc1ccc(C(CC(=O)N2CCOCC2)c2c(OC)cc(OC)c3c(-c4ccccc4)cc(=O)oc23)cc1 (stereo not drawn)	APOBEC3A inh 60 | A3A conf 48 | UDG ctr A3A inactive
Cc1onc(-c2c(F)cccc2Cl)c1C(=O)N1CCCCC1	none
COc1ccccc1NC(=O)C1CCN(S(=O)(=O)c2ccc3c(c2)NC(=O)C(C)S3)CC1 (stereo not drawn)	none
Cc1ccc(NC(=O)c2ccccc2CCc2ccccc2)c(C)c1	APOBEC3A inh 100 | A3A conf inactive
CC(C)CC1C(=O)N(Cc2cn(CC3CCCCC3)nn2)CCS(=O)(=O)N1Cc1ccc(-c2cccc(C#N)c2)cc1 (stereo not drawn)	none (no result: APOBEC3G inh, APOBEC3A inh)
CCOc1ccc(NC(=S)c2ccc3ccccc3n2)cc1	none
Nc1ccc2nc(SCC(=O)Nc3ccc(N4CCOCC4)c(Cl)c3)sc2c1	APOBEC3A inh 41 | A3A conf 55 | UDG ctr A3A inactive
C/C(=N\NC(=O)CN1CCCCC1)c1ccccc1O	APOBEC3A inh 40 | A3A conf inactive
CC(=O)Nc1ccc(NC(C)=O)s1	none
CC1CCC(C(C)C)C(OCC(O)C[N+]2(C)CCCCC2)C1 (stereo not drawn)	APOBEC3A inh 78.1 | A3A conf 73.9 | UDG ctr A3A inactive
O=C(OCc1nc2ccsc2c(=O)[nH]1)c1ccccc1	APOBEC3A inh 56 | A3A conf inactive | UDG ctr A3A inactive
COC(=O)C1=C(C)N(Cc2ccccc2)C(=NCc2cccc(Cl)c2)N[C@H]1c1ccccc1	none
Cc1cc(=O)oc2c1c(C)nn2-c1nn[nH]n1	APOBEC3A inh 59 | A3A conf 72 | UDG ctr A3A inactive
CCOc1ccc2c(c1)[N+](C)(C)C(C)(C)C=C2C	APOBEC3A inh 78 | A3A conf 70 | UDG ctr A3A inactive
O=C1/C(=C\c2ccccc2)CN(C(=O)CCN2CCCCC2)C/C1=C/c1ccccc1	none (no result: APOBEC3G inh, APOBEC3A inh)
Cc1onc(-c2ccccc2Cl)c1C(=O)Nc1ccc(Cl)cn1	APOBEC3A inh 59.7 | A3A conf inactive
CC(C)(C)C1CCC(OC(=O)C[N+]2(C)CCCCC2)CC1 (stereo not drawn)	APOBEC3A inh 89.8 | A3A conf 84.5 | UDG ctr A3A inactive
CCc1cc(-c2n[nH]c(C)c2-c2nc3ccccc3s2)c(O)cc1OCC(=O)NN	none
O=[N+]([O-])c1ccccc1-c1ccc(/C=N/n2cnnc2)o1	none
CCN1CCN(c2ccc(NC(=O)c3cc4ccccc4cc3OC)cc2C)CC1	APOBEC3A inh 41 | A3A conf 73 | UDG ctr A3A inactive
CC(C)Cc1nnc(NC(=O)c2cccc(S(=O)(=O)N3CCN(C)CC3)c2)s1	none
O=C1CCc2cc(S(=O)(=O)Nc3ccccc3Cl)ccc2N1	none
COc1ccc(C(CC(=O)N2CCCC(C)C2)c2c(OC)cc(OC)c3c(-c4ccccc4)cc(=O)oc23)cc1 (stereo not drawn)	APOBEC3A inh 69 | A3A conf 63 | UDG ctr A3A inactive
CCOc1ccc(C(C)=O)cc1N1C(=O)C2C3C=CC(O3)C2C1=O (stereo not drawn)	APOBEC3G inh 49
Cc1ccc(C(=O)/C=C/c2c[nH]c3ccccc23)cc1	none
Cn1c(SCC(=O)N2CCOCC2)nnc1-c1ccncc1	none
COc1cc(CN2C[C@@H](CO)O[C@@H](n3cnc4c(N5CCCC5)ncnc43)C2)cc(OC)c1OC	none (no result: PfG6PD inh, APOBEC3G inh, APOBEC3A inh, HKDC1 inhibitor)
C[C@H]1CN([C@@H](C)CO)S(=O)(=O)c2ccc(/C=C/c3ccccc3)cc2O[C@H]1CN(C)C(=O)NC1CCCCC1	none (no result: APOBEC3G inh, APOBEC3A inh, HKDC1 inhibitor)
COc1cc2cc(CCCO)oc(=O)c2cc1OC	none
CN1/C(=C/c2cc[n+](C)c3ccccc23)C=Cc2ccccc21	none (no result: APOBEC3G inh, APOBEC3A inh)
COc1ccc(S(=O)(=O)N2CCOC23CCN(S(=O)(=O)c2cc(F)ccc2F)CC3)cc1	none
Cc1cc(C(=O)OCC(=O)NC2CCCC(C)C2C)c(C)o1 (stereo not drawn)	none
S=C(NCc1ccccc1)NCc1ccco1	none
CCN1CCN(CC(O)COCc2ccccc2)CC1 (stereo not drawn)	none
COc1ccc(CCNC(=O)C(C)Sc2ccc(C)cc2)cc1OC (stereo not drawn)	APOBEC3A inh 86 | A3A conf inactive | UDG ctr A3A inactive
COc1ccc2c(c1)C(C)=CC(C)(C)N2S(=O)(=O)c1ccc(C)cc1	none
CCN(CC(=O)Nc1cc(S(=O)(=O)N2CCCCC2)ccc1C)Cc1ccccc1	none
CC(=O)Nc1ccc(-c2ccccc2)s1	APOBEC3A inh 44.5 | A3A conf 44.6 | UDG ctr A3A inactive
CC(=O)NNS(=O)(=O)c1ccccc1[N+](=O)[O-]	APOBEC3A inh 47 | A3A conf inactive | UDG ctr A3A inactive
Cc1ccc(CSc2ncn(-c3ccccc3)n2)cc1	APOBEC3A inh 41 | A3A conf inactive
COCCOC(=O)c1[nH]c2c(c1C)C(=O)CC(c1ccco1)C2 (stereo not drawn)	APOBEC3A inh 56 | A3A conf 45 | UDG ctr A3A inactive
CC(=O)c1ccc[n+](CC(=O)NC(C)c2ccccc2)c1 (stereo not drawn)	APOBEC3A inh 62 | A3A conf 64 | UDG ctr A3A inactive
COC(=O)[C@@]12CCCCN1[C@H](c1ccc(-c3ccccc3)c(OC)c1)[C@H]1C(=O)N(C)C(=O)[C@H]12	none
O=C(COC(=O)c1ccccc1Nc1cccc(C(F)(F)F)c1)NCc1ccco1	APOBEC3A inh 42.5 | A3A conf 23.2 | UDG ctr A3A inactive
Cc1ccc(OCc2ccc(C(=O)O)o2)cc1C	none
CC[n+]1c(C)n(C)c2cc(S(=O)(=O)N(C)C)ccc21	APOBEC3A inh 82 | A3A conf 77 | UDG ctr A3A inactive
